In PMC7063993 (ACS chemical neuroscience, 2019):

How the values were obtained:
[1] = system: dopaminergic SH-SH5Y cells; assay: MTT cell viability assay, SH-SY5Y cell toxicity; format: cell-based; conditions: read-out: IC50 (SH-SH5Y cell toxicity)
In short: (§1)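 Cells grown in 96-well plates to ~70–80% confluence. Medium replaced with DMEM containing test compound at varying concentrations, 18 h (12 h in one series) at 37 °C. MTT added for 2 h at 37 °C. Formazan dissolved in 50% DMF/20% SDS for 12 h at 37 °C and read as A570 minus A650. Viability expressed as % of untreated controls.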

HepG2 cells [2] = assay: MTT cell viability assay, HepG2 cell toxicity; format: cell-based, Human; conditions: same conditions/concentrations as MN9D experiments
In short: as §1

[3] = Relative lipophilicity estimated by reverse phase HPLC retention times; format: physicochemical
MN9D cells [4] = assay: Cellular uptake into MN9D cells; format: cell-based, mouse; conditions: for Concentration dependence of MN9D cell uptake: up to 100 μM (0-100 μM for 45 min for [3], [4], [5])
In short: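 MN9D cells seeded at 0.25 x 10⁶ cells/well and grown 2–3 days to 70–80% confluency. Test compound in warm KRB-HEPES (pH 7.4) at 37 °C: 50 μM for 0–60 min (time course) or varying concentrations for 45 min. Cells washed in ice-cold buffer and pellets extracted with 0.1 M HClO₄. C18 reversed-phase HPLC-UV quantified against standard curves. Normalized to Bradford protein, time-zero readings subtracted.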

MN9D cells [5] = assay: Chromatin condensation test for apoptosis; format: cell-based, mouse; conditions: 200 μM [1], 12 h, 300 nM DAPI
In short: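 MN9D cells on glass-bottomed plates exposed to test compound for 12 h. Nuclear DAPI fluorescence (Ex/Em 358/461 nm) from chromatin condensation observed by fluorescence microscopy. Controls handled the same way without toxin.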

dopaminergic MN9D cells = assay: MTT cell viability assay, MN9D cell toxicity; format: cell-based, mouse; conditions: Asc pre-treatment 30 min, 8 μM [3] or 40 μM [1], 18 h
In short: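 MN9D cells in 96-well plates pretreated with ascorbate (0–500 μM) for 30 min at 37 °C. Then exposed to a fixed concentration of test compound with the same ascorbate level for 18 h at 37 °C. Read by MTT (A570 − A650) as % of controls. Parallel toxin-free wells at each ascorbate level subtracted to correct for MTT reduction by ascorbate.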

MN9D cells [6] = assay: Intracellular ROS levels by DCFH-DA in MN9D cells; format: cell-based, mouse
HepG2 cells [7] = assay: Intracellular ROS levels by DCFH-DA in HepG2 cells; format: cell-based, Human; conditions: 1 h
In short: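 Cells in 12-well plates loaded with 10 μM DCFH-DA in KRB-HEPES for 1 h, then washed with ice-cold buffer. Exposed to test compound in the same buffer for 1 h at 37 °C. Harvested and lysed in 0.1 M Tris (pH 7.5) with 1% Triton X-100, then cleared by centrifugation. DCF fluorescence read at Ex/Em 488/524 nm and normalized to protein content.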

[8] = system: MN9D cell mitochondrial membrane potential; assay: Mitochondrial membrane potential; format: cell-based, mouse; conditions: 500 μM, 1 h of incubation, TMRM
In short: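 MN9D cells on glass-bottomed plates loaded with 50 nM TMRM in KRB-HEPES for 45 min in the dark. Fluorescence (Ex/Em 543/573 nm) recorded from 15–20 ROIs every 5 s for 3 min as baseline. Test compound then added and recording continued every 15 s for 1 h. Background subtracted and ROI averages taken as membrane potential.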

[9] = Uptake into isolated intact MN9D cell mitochondria; set-up: species or system mouse; conditions: 50 μM, 45 min
[10] = system: rat brain mitochondrial complex I; assay: Mitochondrial complex I; format: biochemical

Compound | RT (relative lipophilicity, reverse phase HPLC retention time) [3] [min] | Concentration dependence of MN9D cell uptake (MN9D cells [4]) | Effect on intracellular ROS levels in HepG2 cells (HepG2 cells [7]) | Depolarization of MN9D cell mitochondrial membrane potential [8] | Uptake into isolated intact MN9D mitochondria [9] | further results
CC(=C[n+]1ccc(-c2ccccc2)cc1)c1ccccc1 [[1], N-(2-phenyl-1-propene)-4-phenyl-pyridinium] | 6.33 | non-saturable |  |  |  | IC50 [1]: ~50 µM; Toxicity to HepG2 cells (HepG2 cells [2]): not significantly toxic; Time course of MN9D cell uptake (MN9D cells [4]; 50 μM, up to 1 h, 37°C): linear; Chromatin condensation (nuclear DAPI fluorescence) in MN9D cell death (MN9D cells [5]): associated with chromatin condensation
O=C1O[C@H]([C@@H](O)CO)C(O)=C1O [Asc, ascorbate, reference compound] |  |  |  |  |  | Effect on [1] and [3]-mediated MN9D cell death (dopaminergic MN9D cells): protects; Effect on [1]-mediated ROS production in MN9D cells (MN9D cells [6]; Asc 0-2 mM pre-incubation 1 h, then 200 μM [1] for 5 h): effectively reduces
4-(4′-methoxyphenyl-1-[2-(4-fluorophenyl)-propyl]pyridinium bromide [[5]] | 6.97 | concentration dependent and non-saturable | did not increase | very weakly | accumulate efficiently in intact mitochondria with comparable efficiency | Effect on intracellular ROS levels in MN9D cells (MN9D cells [6]; MN9D cells, up to 100 μM, 1 h, DCFH-DA): did not significantly increase
C=C(C)[C@H]1Cc2c(ccc3c2O[C@@H]2COc4cc(OC)c(OC)cc4[C@@H]2C3=O)O1 [rotenone] |  |  |  |  |  | Inhibition of ubiquinone dependent NADH oxidation activity of complex I ([10]; 10 μM, positive control, compared to control): more than 85%
C[n+]1ccc(-c2ccccc2)cc1 [MPP^+, 1-methyl-4-phenylpyridinium] |  |  |  |  |  | Relative percent inhibition of complex I ([10]; 100 μM, rat brain mitochondrial membranes): 12.5%
4-(4′-methoxyphenyl-1-[2-(4-chlorophenyl)-propyl] pyridinium bromide [[3]] | 8.39 | concentration dependent and non-saturable | did not increase | drastically | accumulate efficiently in intact mitochondria with comparable efficiency | Increase of intracellular ROS level from the baseline levels (MN9D cells [6]; MN9D cells, 100 μM, 1 h, DCFH-DA): 2.5–3.0 fold
